Sampled rows, rich in hits. Any-hit rate of the full collection: about 2.9%.
dFosB activator – enhances mouse delta FosB homodimer DNA binding. P13346. purified delta FosB, TAMRA-CDK5 oligo fluorescence polarization; percent of positive-control signal above neutral wells. activation, % at 25 µM. hit rate 0.99% among 340,000;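 active = mean activation above about 17%, with every replicate also reaching it, limit read from the data, passing the limit was not always enough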
Target sequence (P13346 whole entry, looked up): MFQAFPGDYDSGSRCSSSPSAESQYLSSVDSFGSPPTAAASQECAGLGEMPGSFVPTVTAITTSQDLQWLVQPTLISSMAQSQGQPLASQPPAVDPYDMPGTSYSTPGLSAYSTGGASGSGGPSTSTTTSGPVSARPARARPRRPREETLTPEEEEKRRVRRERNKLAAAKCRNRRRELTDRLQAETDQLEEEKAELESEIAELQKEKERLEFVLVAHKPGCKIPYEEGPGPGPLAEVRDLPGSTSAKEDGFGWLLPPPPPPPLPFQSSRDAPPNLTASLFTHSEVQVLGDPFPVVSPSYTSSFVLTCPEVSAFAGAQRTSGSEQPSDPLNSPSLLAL
Cneo AK release – Cryptococcus neoformans lysis via adenylate kinase release; C. neoformans lysis, adenylate kinase release luminescence, 4 h; normalised: neutral wells 0, clomiphene wells 100; lysis activity, % at 15 µM; hit rate 0.2% among 360,000;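 active = mean lysis activity across replicates of at least 80%, whatever share of replicates individually reach that level; inactive = mean lysis activity below 80%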
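Material: C. neoformans cells | Amount: Yeast cell density of 5 × 10^6 cells/mL | Medium: Fresh YPD growth medium | Dosing: Single dose | Times: Static 4 h at 37 °C with compound, 1 h detection | Detection: AK luminescence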
PAX8 inh HTS – lowers PAX8-driven luciferase in RMG-I cells; inhibition, % at 12.6 µM; RMG-I TPO-luciferase reporter, SteadyGlo, 24 h; hit rate 1.2% among 360,000;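 active = mean replicate inhibition at least 60% with every replicate also reaching 60%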;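 also: luciferase light reporting Pax8 driven TPO promoter activity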
HIV Env fusion – HIV envelope-mediated fusion inhibition; HeLa-JRFL Env/CEM21 cell fusion, luciferase; hit rate 1.1% among 360,000; AID 651610; inhibition, % at 12.3 µM;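 active = mean replicate inhibition score of at least 50 and every replicate individually at or above 50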
CDK5 p35 inh – blocks human CDK5/p35 kinase activity | Q00535+Q15078 | Recombinant CDK5/p35, ADP-Glo luminescence, 60 min | inhibition, % at 10 µM | hit rate 0.01% among 330,000;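 active = highest replicate inhibition of at least 50% and at least 75% of replicates reaching 50%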
GSIS activator – GLuc luminescence reporter in INS-1E cells, primary screen for activators of glucose-dependent secretion of insulin. INS-1E GLuc reporter insulin secretion, 2-3 h. activation, % at 16.6 µM. hit rate 0.61% among 370,000. AID 743287;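 active = lowest replicate activation of at least 40%, so every replicate reaches that level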
Hits are given with their value; i = inactive; ? = inconclusive; nt = not tested or not shown; [ ] = another dose, or the depositor's remark.

SMILES | dFosB activator | Cneo AK release | PAX8 inh HTS | HIV Env fusion | CDK5 p35 inh | GSIS activator
Cc1ccc(-c2nnc(N3CCN(C(=O)COc4ccccc4)CC3)c3ccccc23)cc1 | i | i | nt | 68 | i | nt
C[C@@H]1CN([C@@H](C)CO)C(=O)Cc2cc(NS(=O)(=O)c3cccs3)ccc2O[C@H]1CN(C)Cc1ccc(C(F)(F)F)cc1 | nt | i | 91 | 78[16.7 µM] | nt | i
Cc1nc2c(-c3ccccc3)c(C)[nH]n2c(=O)c1Cc1ccccc1 | i | nt | i | i | i | i
COc1ccc(-c2ccc(SCC(=O)NCC3CCCO3)nn2)cc1OC (stereo not given) | i | i | i | i | i | 75.4
Cc1ccc(S(=O)(=O)N(C)C[C@H]2OCCCC[C@H](C)Oc3ccc(NS(C)(=O)=O)cc3C(=O)N([C@@H](C)CO)C[C@@H]2C)cc1 | nt | i | i | i | nt | i
CCN(CC)S(=O)(=O)c1cc(NC(=O)CCNC(=O)c2ccco2)ccc1C | i | i | i | 59 | i | i
O=C(CNC(=O)Cn1cnc2sc3c(c2c1=O)CCCC3)NCc1ccccn1 | i | i | nt | nt | i | i
CCN(CC)S(=O)(=O)c1cccc(NC(=O)c2ccc(-n3nc(C)cc3C)cc2)c1 | i | i | i | 66.8 | i | i
Cc1ccc2sc(N(CCCN(C)C)C(=O)CCS(=O)(=O)c3ccccc3)nc2c1C | i | i | 80.9 | i | i | i
C[C@H]1CCCCO[C@@H](CN(C)C(=O)Nc2ccc(C(F)(F)F)cc2)[C@@H](C)CN([C@@H](C)CO)C(=O)c2cc(NS(=O)(=O)c3cn(C)cn3)ccc2O1 | nt | i | 91 | i | nt | i
N/C(=N/O)c1nc(N2CCCC2)nc(N2CCCC2)n1 | i | i | i | i | i | 76
O=[N+]([O-])c1ccc(N=Nc2ccc(O)cc2O)cc1 | i | i | 81 | i | i | i
COc1cc2c(cc1OC)-c1cc(Nc3ccccc3C)nc(=O)n1CC2 | i | i | i | i | i | 53
CC1(C(=O)NCc2ccccc2)CCC(=O)N1C1CCN(Cc2ccccc2)CC1 (stereo not given) | nt | nt | i | ? | nt | i
CCCC1=Nc2cc(C(=O)NCCCOC(C)C)ccc2Sc2ccccc21 | i | i | i | i | i | nt
CO[C@H]1CN(C)C(=O)c2cc(NC(C)=O)ccc2OC[C@@H](C)N(C(=O)c2ccccn2)C[C@@H]1C | nt | i | nt | i | nt | i
Cc1noc(C)c1S(=O)(=O)Nc1ccc2c(c1)C(=O)N([C@@H](C)CO)C[C@H](C)[C@H](CN(C)Cc1ccc3c(c1)OCO3)OCCCC[C@H](C)O2 | nt | i | i | i | nt | i
O=C(C1CCN(S(=O)(=O)c2cccnc2)CC1)N1CCN(c2ccc(Cl)cc2)CC1 | i | nt | 67 | i | i | i
COc1ccc(-c2cc3nc4n(c(=O)c3s2)CCC4)cc1 | i | i | nt | nt | i | i
NC(=O)CC(NC(=O)c1ccc(Br)cc1)c1ccc(NCc2ccc(F)c(F)c2)c([N+](=O)[O-])c1 (stereo not given) | i | i | i | i | i | i
COc1ccc(-c2cn(CC[C@@H]3CC[C@H](NC(=O)Cc4ccccn4)[C@H](CO)O3)nn2)cc1 | nt | i | 90.4 | i | nt | i
COCC#Cc1cnc2c(c1)C(=O)N([C@@H](C)CO)C[C@@H](C)[C@H](CN(C)C(=O)CCN1CCCCC1)O2 | nt | i | nt | i | nt | i
O=C(Nc1ccc2c(c1)[C@H]1C[C@@H](CC(=O)N3CCOCC3)O[C@@H](CO)[C@H]1O2)NC1CCCCC1 | nt | i | i | i | nt | i
COCc1cn(CC[C@@H]2CC[C@H](NC(=O)Nc3ccc(Cl)cc3)[C@H](CO)O2)nn1 | nt | i | i | i | nt | i
COC(=O)N(C)C[C@H]1OCc2ccccc2-c2c(n(C)c3ccccc23)C(=O)N([C@H](C)CO)C[C@H]1C | nt | i | nt | nt | nt | i
SMILES | dFosB activator | Cneo AK release | PAX8 inh HTS | HIV Env fusion | CDK5 p35 inh | GSIS activator
O=C(N/N=C/c1ccc(O)cc1O)NC12CC3CC(CC(C3)C1)C2 | i | i | i | i | i | 41
C[C@H](CO)N1C[C@H](C)[C@H](CN(C)Cc2ccc(C(F)(F)F)cc2)OCCCC[C@H](C)Oc2ccc(NC(=O)Nc3ccc(C(F)(F)F)cc3)cc2C1=O | nt | i | i | 65.7[16.7 µM] | nt | i
CCC(=O)Nc1ccc2c(c1)OC[C@@H](C)N(Cc1ccccn1)C[C@@H](C)[C@@H](OC)CN(C)C2=O | nt | i | i | nt | nt | i
O=C(Nc1ccccc1)NC1CCCc2ccccc21 (stereo not given) | i | nt | i | i | i | i
COc1ccc(S(=O)(=O)N2CCCCN3[C@H](C2)[C@@H](c2ccc(C#CCC(C)C)cc2)[C@@H]3CO)cc1 | nt | i | i | nt | nt | i
C/C=C/c1cnc2c(c1)C(=O)N([C@H](C)CO)C[C@H](C)[C@@H](CN(C)S(=O)(=O)c1cn(C)cn1)O2 | nt | i | i | nt | nt | i
COc1ccc(C=C2SC(=O)NC2=O)cc1OC | i | i | i | i | i | i
O=C(C[C@H]1CC[C@H]2[C@@H](COC[C@H](O)CN2Cc2cccc(Cl)c2)O1)Nc1nccs1 | nt | 114.5 | i | i | nt | i
Cc1ccc2nc(-c3ccc(NC(=S)NC4CC(C)(C)NC(C)(C)C4)cc3)sc2c1 | i | i | 91 | i | i | i
Cc1ccc2c(c1)[nH]c1c(N3CCN(Cc4ccccc4)CC3)ncnc12 | i | i | nt | 63 | i | nt
C=CCn1c(SCC(=O)Nc2ccc(F)cc2F)nc2c([nH]c3ccccc32)c1=O | i | i | nt | i | i | i
CN1c2ccc(-c3ccc(C#N)cc3)cc2[C@@H]2[C@@H](CCN2C(=O)c2cccc(F)c2)[C@H]1CO | nt | i | i | nt | nt | i
CCN1c2ccccc2-c2nc3ccccc3n2C1c1ccco1 (stereo not given) | i | i | nt | 55 | i | nt
Cc1ccc(C(=O)c2cc([N+](=O)[O-])ccc2N2CCCCC2)c(C)c1 | i | nt | 89 | i | i | i
Cc1ccc(Cl)cc1NC(=O)COC(=O)c1ccccc1O | i | i | i | i | i | i
COc1ccc(C2C3=C(CC(C)(C)CC3=O)Oc3ncn(Cc4ccccc4)c(=N)c32)cc1 (stereo not given) | i | i | nt | 61 | i | nt
COc1ccc(NC(=O)Nc2ccc3c(c2)CC(=O)N([C@H](C)CO)C[C@H](C)[C@H](CN(C)C(=O)NC2CCCCC2)O3)cc1 | nt | i | i | i | nt | i
CN1CCN(c2ccc(NC(=O)c3ccc(-c4ccc(Br)cc4)o3)cc2)CC1 | 41 | nt | i | i | i | i
CO[C@H]1CN(C)C(=O)c2cc(NC(=O)Nc3ccccc3)ccc2OC[C@H](C)N(C(=O)Nc2c(C)noc2C)C[C@@H]1C | nt | i | i | nt | nt | i
COc1ccc(C(=O)CN2C(=O)c3ccccc3S2(=O)=O)cc1 | nt | i | 93 | 72 | nt | i
COc1ccc(C(=O)N2CCN(c3ccccn3)CC2)cc1 | i | i | nt | i | i | nt
COCc1cn(CC[C@@H]2CC[C@H](NC(=O)Cc3cccnc3)[C@@H](CO)O2)nn1 | nt | i | i | i | nt | i
Cc1nccn1-c1ccc(NC(=O)[C@@H](Cc2ccccc2)NC(=O)[C@H]2O[C@@H](n3ccc(=O)[nH]c3=O)[C@H](O)[C@@H]2O)cc1 | nt | nt | i | i | nt | i
COc1ccc2c3c(n(C)c2c1)[C@H](CO)N(Cc1ccncc1)CC31CN(C(=O)C2CCCCC2)C1 | nt | nt | i | nt | nt | i
O=C1c2ccccc2C(=O)N1CCC(c1ccc(F)cc1)c1ccco1 (stereo not given) | i | i | nt | nt | i | 43
Cc1ccccc1-c1ccc2c(c1)O[C@H](CN(C)Cc1ccncc1)[C@@H](C)CN([C@@H](C)CO)S2(=O)=O | nt | i | nt | i | nt | i

Assay outcomes deposited in PubChem by Broad Institute.
